Among the data in ChEMBL document CHEMBL2069266, “An expeditious regioselective synthesis of novel bioactive indole-substituted chromene derivatives via one-pot three-component reaction” (2012) are zone of inhibition values, retold here.

What all share (format): functional
Conditions in all cases: read-out: DIZ

Experiment [1] has as its system Micrococcus luteus. The experiment can be described thus: Antibacterial activity against Micrococcus luteus at 12 ug/well after 24 hrs by agar well diffusion method. The method, boiled down: (§1)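 Colonies subcultured from nutrient agar into nutrient broth, grown 37 °C for 18 h, then inoculated onto Mueller-Hinton agar plates (four plates). Wells cut with sterile 5 mm glass tube; […] of 100 µg/ml DMSO solution added per well; incubated 37 °C for 24 h before reading inhibition. Data from duplicate or triplicate experiments.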
For orientation: Agar diffusion results depend on both activity and mobility in agar.

The subject of experiment [2] is Salmonella enterica. The experiment can be described thus: Antibacterial activity against Salmonella enterica at 12 ug/well after 24 hrs by agar well diffusion method. The method, boiled down: as §1
The test system of experiment [3] is Pseudomonas aeruginosa. The experiment can be described thus: Antibacterial activity against Pseudomonas aeruginosa at 12 ug/well after 24 hrs by agar well diffusion method. The gist of the method: as §1
In experiment [4] the test system is Bacillus subtilis. As to the kind of experiment: Antibacterial activity against Bacillus subtilis at 12 ug/well after 24 hrs by agar well diffusion method. The gist of the method: as §1

Consider `NC1=C(C(=O)c2c[nH]c3ccc(Br)cc23)C(c2ccc(Cl)cc2Cl)c2c(ccc3ccccc23)O1` (centres undefined), for which the zone of inhibition at 12 µg/disc in experiment [1] was determined as 30 mm.
For the compound `NC1=C(C(=O)c2c[nH]c3ccccc23)C(c2ccc(Cl)cc2)c2c(ccc3ccccc23)O1` (centres undefined), the results for the zone of inhibition at 12 µg/disc in experiment [1] and in experiment [2] were 8 mm and 17 mm, respectively.
On to `Cc1[nH]c2ccccc2c1C(=O)C1=C(N)Oc2ccc3ccccc3c2C1c1ccc(Cl)cc1Cl` (centres undefined), for which the zone of inhibition at 12 µg/disc was determined as 50 mm in experiment [1], 15 mm in experiment [2] and 15 mm in experiment [3].
In the case of `NC1=C(C(=O)c2c[nH]c3ccccc23)C(c2cccc([N+](=O)[O-])c2)c2c(ccc3ccccc23)O1` (centres undefined), the values for the zone of inhibition at 12 µg/disc in experiment [1] and in experiment [4] were 29 mm and 8 mm, respectively.
For the compound `CN(C)[C@@H]1C(O)=C(C(N)=O)C(=O)[C@@]2(O)C(O)=C3C(=O)c4c(O)cccc4[C@@](C)(O)[C@H]3C[C@@H]12` [TETRACYCLINE], the zone of inhibition at 12 µg/disc in experiment [1] was found to be 16 mm; in experiment [2] it was 7 mm; in experiment [4] it was 14 mm; in experiment [3], 18 mm.
For the compound `NC1=C(C(=O)c2c[nH]c3ccc(Br)cc23)C(c2ccc(Cl)cc2)c2c(ccc3ccccc23)O1` (centres undefined), the zone of inhibition at 12 µg/disc in experiment [1] was 45 mm; in experiment [4], 6 mm.
For `CC[C@H]1OC(=O)[C@H](C)[C@@H](O[C@H]2C[C@@](C)(OC)[C@@H](O)[C@H](C)O2)[C@H](C)[C@@H](O[C@@H]2O[C@H](C)C[C@H](N(C)C)[C@H]2O)[C@](C)(O)C[C@@H](C)C(=O)[C@H](C)[C@@H](O)[C@]1(C)O` [ERYTHROMYCIN], the zone of inhibition at 12 µg/disc in experiment [1] amounted to 10 mm; in experiment [2], 8 mm; in experiment [4], 12 mm; in experiment [3] it was 10 mm.
In the case of `NC1=C(C(=O)c2c[nH]c3ccccc23)C(c2ccc(F)cc2)c2c(ccc3ccccc23)O1` (centres undefined), the zone of inhibition at 12 µg/disc in experiment [1] stood at 30 mm; in experiment [2] it was 6 mm; in experiment [4] it was 11 mm.
With `NC1=C(C(=O)c2c[nH]c3ccc(Br)cc23)C(c2ccc(C3C(C(=O)c4c[nH]c5ccc(Br)cc45)=C(N)Oc4ccc5ccccc5c43)cc2)c2c(ccc3ccccc23)O1` (centres undefined), the zone of inhibition at 12 µg/disc in experiment [1] was determined as 30 mm; in experiment [4] it was 6 mm.
Regarding `NC1=C(C(=O)c2c[nH]c3ccc(Br)cc23)C(c2cccnc2)c2c(ccc3ccccc23)O1` (centres undefined), the zone of inhibition at 12 µg/disc amounted to 11 mm in experiment [1] and 6 mm in experiment [2].
With `NC1=C(C(=O)c2c[nH]c3ccccc23)C(c2ccc(C3C(C(=O)c4c[nH]c5ccccc45)=C(N)Oc4ccc5ccccc5c43)cc2)c2c(ccc3ccccc23)O1` (centres undefined), the zone of inhibition at 12 µg/disc in experiment [1] was found to be 7 mm.
Still for that read-out and setting: then `NC1=C(C(=O)c2c[nH]c3ccccc23)C(c2ccc(Br)cc2)c2c(ccc3ccccc23)O1` (centres undefined), with 10 mm.
In the case of `COc1cccc(C2C(C(=O)c3c[nH]c4ccccc34)=C(N)Oc3ccc4ccccc4c32)c1` (centres undefined), the zone of inhibition at 12 µg/disc was determined as 35 mm in experiment [1] and 17 mm in experiment [3].
